Source: PubChem BioAssay
MEKK2mut PB1 HTS – signal of MEK5 binding to mutant human MEKK2 PB1 domain. 0.35% of 290,000 active. bead flow cytometry, Alexa488-MEK5 binding to MEKK2 mutant. percent response, % at 10 µM; in the data active = percent response above about 24%, passing the limit was not always enough
UBC13 polyUb – human UBC13 polyubiquitination inhibition; P61088; UBC13 polyubiquitin chain formation, TR-FRET; inhibition, % at 20 µM; 0.47% of 330,000 active; AID 485273; in the data active = inhibition above about 45%, passing the limit was not always enough
Target sequence (P61088 whole entry, looked up): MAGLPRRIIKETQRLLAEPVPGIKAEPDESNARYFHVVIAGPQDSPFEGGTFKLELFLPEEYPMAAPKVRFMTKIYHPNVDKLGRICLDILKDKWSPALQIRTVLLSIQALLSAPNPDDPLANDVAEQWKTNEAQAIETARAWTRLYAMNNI
MEKK3 PB1 HTS – MEKK3-MEK5 PB1 interaction, increase or decrease; binding response (% of control), % at 10 µM; AID 1529; bead-based flow cytometry, Alexa488-MEK5 binding to MEKK3; actives lie on both sides; 0 = blocked by unlabeled MEK5, 100 = vehicle; 1.4% of 290,000 active; Q99759;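 active = binding response more than 3 SD above or below the average of its plate-row segment, actives on both sides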;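 note: Alexa488 bead fluorescence after subtracting the streptavidin-only scavenger bead signal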
MEKK2wt PB1 HTS – raises or lowers MEK5 binding to wildtype human MEKK2 PB1 domain; binding response (% of control), % at 10 µM; bead flow cytometry, Alexa488-MEK5 binding to MEKK2 WT; actives lie on both sides; 1.1% of 290,000 active; Q9Y2U5; in the data active = binding response below about 67% or above about 130%
Apaf-1 inh – inhibitors of human Apaf-1 apoptosome | O14727 | 0.71% of 330,000 active | inhibition, % at 20 µM | AID 489030 | reconstituted apoptosome caspase-3 activity, DEVD-Rh110 fluorescence; active = inhibition of at least 40% at 20 µM;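 note: plate controls were DMSO wells for no effect and DEVD-CHO caspase inhibitor wells for full effect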
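Material: reconstituted apoptosome with Apaf-1, cytochrome c, caspase-9, procaspase-3, dATP; medium: pH 7.5 Hepes buffer with CHAPS, BSA, DTT; also added: cytochrome c and DEVD-Rh110 substrate; timing: 30 min plus 50 min, RT; signal: Rh110 fluorescence intensity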
MEKK2wt confirm – raises or lowers MEK5 binding to wildtype human MEKK2, retest. binding response (% of control), % at 10 µM. shares compounds with MEKK3 PB1 HTS. bead flow cytometry, Alexa488-MEK5 binding to MEKK2 WT; actives lie on both sides. 2.4% of 5,900 active; in the data active = binding response below about 16% or above about 210%; inactive = in between
MEKK2mut-MEK5 – signal of MEK5 binding to mutant human MEKK2, retest; shares compounds with MEKK3 PB1 HTS; AID 1893; bead flow cytometry, Alexa488-MEK5 binding to MEKK2 mutant; 2% of 5,900 active; percent response, % at 10 µM; in the data active = percent response mostly above about 71%, no sharp cut-off; inactive = mostly below about 38%;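 note: higher means compound restores mutant binding toward wildtype level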
MEKK3-MEK5 inh – confirmation of inhibitors of MEK5 binding to human MEKK3; shares compounds with MEKK3 PB1 HTS; bead flow cytometry, Alexa488-MEK5 binding to MEKK3; active compounds read low; 1.8% of 5,900 active; AID 1894; binding response (% of control), % at 10 µM;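 active = binding response below 72% of control, or above a set upper limit, though filed actives all read lower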;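 note: 100% = DMSO only wells and 0% = binding blocked by excess unlabeled MEK5; lower values mean stronger disruption of MEK5 binding to MEKK3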
Starred values were filed as active, the others as inactive; / = no result shown; [ ] = another dose, or the depositor's remark. A selection: hits, their analogues and other compounds. The true share with any hit is near 2.9%.

SMILES	MEKK2mut PB1 HTS	UBC13 polyUb	MEKK3 PB1 HTS	MEKK2wt PB1 HTS	Apaf-1 inh	MEKK2wt confirm	MEKK2mut-MEK5	MEKK3-MEK5 inh
CCCN(CC(=O)Nc1ccccc1C)C(=O)CCCc1c[nH]c2ccccc12	/	8	/	/	-1	/	/	/
O=C(CSc1ccccc1C(=O)NCc1ccccc1)NC12CC3CC(CC(C3)C1)C2	0	-2	134*	100	2	99	0	102
O=C1/C(=C/c2ccncc2)SC(=S)N1N1CCOCC1	-12	-2	42*[inhibitor]	37*[inhibitor]	-5	99	-4	103
O=C(Nc1nnc(C2CC2)s1)c1cc([N+](=O)[O-])ccc1N1CCCCC1	-2	-10	97	96	15	/	/	/
O=C(COC(=O)Cc1ccc(Br)cc1)Nc1ccc(Cl)cn1	/	14	/	/	20	/	/	/
Cc1ccc(C)c(N2CCN(C(=O)c3ccc(CSc4nc5ccncc5[nH]4)cc3)CC2)c1	-13	15	1.0*[inhibitor]	2.0*[inhibitor]	16	102	4	101
CC(=O)c1ccc(NC(=S)NCc2ccc(Cl)cc2Cl)cc1	-7	22	92	96	2	/	/	/
CCN(CC)CCCN(C(=O)c1cccs1)c1nc(-c2ccc(OC)cc2)cs1	2	14	97	143*	25	116	13	104
NS(=O)(=O)c1ccc(CNC(=O)c2ccc3ccccc3n2)cc1	5	6	105	103	-5	/	/	/
Cc1ccc(/C=N/NC(=O)c2csc(C)c2)o1	0	-13	95	100	0	/	/	/
CCN(CC)CCCN(C(=O)c1ccco1)c1nc(-c2ccc(Cl)cc2)cs1	39*	16	108	169*	26	158	29	108
Cc1nnc(-c2ccc(N3CCOCC3)c([N+](=O)[O-])c2)o1	/	-35	/	/	3	/	/	/
CCNC(=S)NC1CC2CCC(C1)N2Cc1ccccc1 (stereo not given)	1	0	100	104	-10	/	/	/
O=C(CN1C(=O)CSCC1=O)Nc1ccc2c(c1)OCO2	0	-7	136*	103	6	100	2	104
CCn1cc(C(=O)N[C@@H](CCSC)C(=O)NCCCOC)c(=O)c2cc3c(cc21)OCO3	4	1	105	105	-2	/	/	/
O=C(Nc1cccc(C(F)(F)F)c1)Nc1ccon1	3	3	104	105	5	/	/	/
CC1(OC(=O)C2CCCC2)C(=O)C=C2C=C(c3ccsc3)N(CC3CC3)C=C2C1=O (stereo not given)	4	-36	106	85	39	/	/	/
CC1(OC(=O)C2CCCC2)C(=O)C=C2C=C(c3ccsc3)N(C3CCCCC3)C=C2C1=O (stereo not given)	-7	-32	80*[inhibitor]	92	22	90	-7	94
O=C(NC(N1CCCCCC1)C(Cl)(Cl)Cl)c1ccccc1Cl (stereo not given)	-3	15	96	98	2	/	/	/
COc1ccc(C(=O)C2CCCN(C(=O)c3cc(C)nc(C)n3)C2)cc1OC (stereo not given)	1	10	129*	112	0	100	1	102
COc1cc(-n2c(=O)c3ccccc3n(Cc3ccccc3)c2=O)cc(OC)c1OC	8	0	134*	127	6	101	-3	101
CCn1ccnc1CNCc1ccc(OCC(O)CN(C)Cc2ccccc2)cc1 (stereo not given)	34	1	102	138*	-12	118	23	104
O=C(O)CC(NS(=O)(=O)c1c(F)cc(F)cc1Br)c1ccccc1Cl (stereo not given)	279*	1	115	114	-1	101	-7	98
COc1ccc([N+](=O)[O-])cc1N(CC(=O)NC1CCCCC1)S(C)(=O)=O	3	-6	102	108	15	/	/	/
COC(=O)C1=C(C)NC(C)=C(C(=O)OC)C1c1ccc(OC(=O)c2oc3ccccc3c2C)c(OC)c1	-2	8	99	98	-3	/	/	/
